Several values for one entry are separate records, joined by “and”; a condition that tells them apart may be missing. Identical values can stand only once.
What was measured:
[1] = tested on: L1210; assay: In vitro inhibition of L1210 leukemia cells growth.; type: functional, cell-based; settings: Mus musculus
In short: (§1)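 Murine L1210 and PDD-resistant L1210/PDD cells kept in McCoy's 5A with 10% fetal calf serum. Compounds in water or Me2SO, or as suspensions, added to inoculated medium; Me2SO at most 0.2% final. Seeding about 5 × 10^4 cells/mL, then 96 h at 37 °C in 5% CO2. Density measured by electronic cell counter. ID50 (µg/mL) from growth inhibition.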

[2] = tested on: L1210; assay: In vitro inhibition of PDD resistant subline L1210/PDD growth.; type: functional, cell-based; settings: Mus musculus; in short: as §1
[3] = tested on: Mus musculus; assay: Activity against L1210 leukemia cells was measured as treated by control on ip administration of 10 mg/kg in mice; type: functional, organism-based; set-up: dose 10 mg/kg; settings: at 10 mg/kg
[4] = tested on: Mus musculus; assay: Activity against L1210 leukemia cells was measured as treated by control on ip administration of 2.5 mg/kg in mice; type: functional, organism-based; set-up: dose 2.5 mg/kg; settings: at 2.5 mg/kg
[5] = tested on: Mus musculus; assay: Activity against L1210 leukemia cells was measured as treated by control on ip administration of 20 mg/kg in mice; type: functional, organism-based; set-up: dose 20 mg/kg; settings: at 20 mg/kg
[6] = tested on: Mus musculus; assay: Activity against L1210 leukemia cells was measured as treated by control on ip administration of 40 mg/kg in mice; type: functional, organism-based; set-up: dose 40 mg/kg; settings: at 40 mg/kg
[7] = tested on: Mus musculus; assay: Activity against L1210 leukemia cells was measured as treated by control on ip administration of 5 mg/kg in mice; type: functional, organism-based; set-up: dose 5 mg/kg; settings: at 5 mg/kg
[8] = tested on: Mus musculus; assay: Activity against L1210 leukemia cells was measured as treated by control on ip administration of 0.62 mg/kg in mice; type: functional, organism-based; set-up: dose 0.62 mg/kg; settings: at 0.62 mg/kg
[9] = tested on: Mus musculus; assay: Activity against L1210 leukemia cells was measured as treated by control on ip administration of 1.25 mg/kg in mice; type: functional, organism-based; set-up: dose 1.25 mg/kg; settings: at 1.25 mg/kg
[10] = tested on: Mus musculus; assay: Activity against L1210 leukemia cells was measured as treated by control on ip administration of 1 mg/kg in mice; type: functional, organism-based; set-up: dose 1 mg/kg; settings: at 1 mg/kg
[11] = tested on: Mus musculus; assay: Activity against L1210 leukemia cells was measured as treated by control on ip administration of 50 mg/kg in mice;Toxic; type: functional, organism-based; set-up: dose 50 mg/kg; settings: at 50 mg/kg

Row | Substance | ID50 [1] [µg/mL] | ID50 [2] [µg/mL] | other results
1 | ethyl(1-trichloroplatinum-2-pyridiniumylmethyl)ammonium | > 10 | > 10 | T/C [3]: 139%; T/C [4]: 119%; T/C [5]: 140%; T/C [6]: 148%; T/C [7]: 122%
2 | N-methyl-1-trichloroplatinum-3-pyridiniumylmethanammonium | > 10 | > 10 | T/C [8]: 110%; T/C [9]: 122%; T/C [3]: 130%; T/C [4]: 126%; T/C [5]: 133%; T/C [7]: 120%
3 | 1-trichloroplatinumhexahydro-1-pyridiniumammonium | 4.2 | > 10 | 
4 | 4-trichloroplatinum-4-azoniabicyclo[2.2.2]oct-2-ammonium | 2 | 5 | 
5 | 1-trichloroplatinumhexahydropyrazinediium | > 10 | > 10 | 
6 | 1-trichloroplatinum-1,4-diazoniabicyclo[2.2.2]octane | > 10 | > 10 | 
7 | 1-methyl-4-trichloroplatinumhexahydropyrazinediium | 9 | > 10 | 
8 | 1-pentachloroplatinum-3-pyridiniumammonium | 4.4 | > 10 | 
9 | ethyl(1-trichloroplatinum-2-pyridiniumyl)ammonium | > 10 | > 10 | 
10 | 3-(1-methyltetrahydro-1H-2-pyrroliumyl)-1-trichloroplatinumpyridinium | > 10 | > 10 | 
11 | 2,5-dimethyl-1-trichloroplatinumhexahydropyrazinediium | 10 | > 10 | 
12 | 2-(1-ethylhexahydro-2-pyridiniumyl)-1-trichloroplatinumpyridinium | > 10 | > 10 | 
13 | 1-trichloroplatinum-3-pyridiniumylmethanammonium | > 10 | > 10 | T/C [10]: 100%; T/C [3]: 125%; T/C [7]: 123% and 138%; T/C [11]: Toxic
14 | 1-(4-pyridiniumyl)-2-(1-trichloroplatinum-4-pyridiniumyl)ethane | > 10 | > 10 | 
15 | 1-chloroplatinumsulphate-3-pyridiniumammonium | 4.6 | > 10 | 
16 | 1-trichloroplatinum-3-pyridiniumammonium | > 10 | > 10 | 
17 | 1-(trichloro-dihydroxy)platinum-3-pyridiniumammonium | 4.5 | > 10 | 

Source: ChEMBL document CHEMBL1122113, “Synthesis and antitumor activity of new platinum complexes” (J Med Chem, 1982)
